Results as given in ChEMBL document CHEMBL6182837, “Discovery and biological evaluation of nitrofuranyl-pyrazolopyrimidine hybrid conjugates as potent antimicrobial agents targeting Staphylococcus aureus and methicillin-resistant S. aureus” (RSC Med Chem, 2025).
≈ marks a conversion by molar mass, not a printed value. Calls of active or inactive are those of the source. No cut-off for these calls is given here.

Tests used:
Staphylococcus aureus [1] = assay: Disruption of pre-formed biofilms of Staphylococcus aureus ATCC 29213 at 4 to 6 times MIC incubated for 24 hrs by absorbance based method relative to control; assay type: functional
Staphylococcus aureus [2] = assay: Antibacterial activity against Ciprofloxacin-sensitive Staphylococcus aureus […] by Alamar blue staining based analysis; assay type: functional
Staphylococcus aureus [3] = assay: Induction of morphological disruption in Staphylococcus aureus ATCC 29213 at 1 to 2 times MIC incubated for 2 to 6 hrs by SEM analysis; assay type: functional, organism-based; settings: time 2-6 hrs
Outline: (§1)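 Bacteria incubated for 2 h and 6 h at 1×, 2× and 4× MIC, with vancomycin and daptomycin at 1× and 2× MIC and untreated cells; cell morphology imaged by scanning electron microscopy.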

Staphylococcus aureus [4] = assay: Disruption of cell membrane integrity in Staphylococcus aureus ATCC 29213 assessed as red fluorescence at 2 times MIC incubated for 2.5 hrs by DAPI/PI staining based fluorescence microscopy; assay type: functional, organism-based
Outline: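 Bacteria treated at 1× and 2× MIC, with vancomycin 2× MIC as control and an untreated blank; stained with DAPI (all cells) and propidium iodide (membrane-damaged cells); imaged by fluorescence microscopy, red PI signal taken as membrane damage.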

Staphylococcus aureus [5] = assay: Antibacterial activity against Staphylococcus aureus SA-K2192 overexpressing TetK by Alamar blue staining based analysis; assay type: functional
Staphylococcus aureus [6] = assay: Disruption of pre-formed biofilms of methicillin-resistant Staphylococcus aureus ATCC 15187 at 4 to 6 times MIC incubated for 24 hrs by absorbance based method relative to control; assay type: functional
Staphylococcus aureus [7] = assay: Inhibition of biofilm formation of methicillin-resistant Staphylococcus aureus ATCC 15187 at 0.5 times MIC incubated for 27 hrs by absorbance based method; assay type: functional, organism-based
Staphylococcus aureus [8] = assay: Induction of morphological disruption in methicillin-resistant Staphylococcus aureus ATCC 15187 at 1 to 2 times MIC incubated for 2 to 6 hrs by SEM analysis; assay type: functional, organism-based; settings: time 2-6 hrs; outline: as §1
Staphylococcus aureus [9] = assay: Inhibition of biofilm formation of Staphylococcus aureus ATCC 29213 at 0.5 times MIC incubated for 27 hrs by absorbance based method; assay type: functional, organism-based
Staphylococcus aureus [10] = assay: Antibacterial activity against Staphylococcus aureus SA-K2191 overexpressing MsrA by Alamar blue staining based analysis; assay type: functional
Staphylococcus aureus [11] = assay: Antibacterial activity against methicillin-resistant Staphylococcus aureus ATCC 15187 infected in male […] mouse assessed as reduction in bacterial load in lung at 50 mg/kg measured after 24 hrs by colony counting method; assay type: functional, organism-based
Outline: (§2)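 Mouse peritonitis model: 0.1 ml MRSA suspension (10^8 CFU ml−1) given intraperitoneally; treatment intraperitoneal at 50 or 100 mg kg−1 at 2 and 5 h post-infection, with saline and vancomycin (50 mg kg−1) controls; killed at 24 h; kidney and lung homogenates plated on Mueller–Hinton agar with 20 μg ml−1 ciprofloxacin, 24 h; CFU ml−1; unpaired t-test.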

Staphylococcus aureus [12] = assay: Antibacterial activity against methicillin-resistant Staphylococcus aureus ATCC 15187 infected in male […] mouse assessed as reduction in bacterial load in kidney at 50 mg/kg measured after 24 hrs by colony counting method; assay type: functional, organism-based; outline: as §2
Staphylococcus aureus [13] = assay: Antibacterial activity against Staphylococcus aureus SA-1199B overexpressing NorA by Alamar blue staining based analysis; assay type: functional
Staphylococcus aureus [14] = assay: Antibacterial activity against Staphylococcus aureus ATCC 29213 incubated for 24 hrs by Alamar blue staining based microdilution method; assay type: functional

SMILES | Activity (Staphylococcus aureus [1]) | MIC (Staphylococcus aureus [2]) | Activity (Staphylococcus aureus [3]) | Activity (Staphylococcus aureus [4]) | MIC (Staphylococcus aureus [5]) | Activity (Staphylococcus aureus [6]) | inhibition (Staphylococcus aureus [7]) | Activity (Staphylococcus aureus [8]) | inhibition (Staphylococcus aureus [9]) | MIC (Staphylococcus aureus [10]) | Activity (Staphylococcus aureus [11]) | Activity (Staphylococcus aureus [12]) | MIC (Staphylococcus aureus [13]) | MIC (Staphylococcus aureus [14])
CN[C@H](CC(C)C)C(=O)N[C@H]1C(=O)N[C@@H](CC(N)=O)C(=O)N[C@H]2C(=O)N[C@H]3C(=O)N[C@H](C(=O)N[C@H](C(=O)O)c4cc(O)cc(O)c4-c4cc3ccc4O)[C@H](O)c3ccc(c(Cl)c3)Oc3cc2cc(c3O[C@@H]2O[C@H](CO)[C@@H](O)[C@H](O)[C@H]2O[C@H]2C[C@](C)(N)[C@H](O)[C@H](C)O2)Oc2ccc(cc2Cl)[C@H]1O [VANCOMYCIN] | 40% | 0.25 µg/mL (≈ 0.173 µM) | Active | Active | 0.56 µg/mL (≈ 0.386 µM) | 40% | inactive | Active | inactive | 0.25 µg/mL (≈ 0.173 µM) | Active | Active | 0.25 µg/mL (≈ 0.173 µM) | 
O=C(O)c1cn(C2CC2)c2cc(N3CCNCC3)c(F)cc2c1=O [CIPROFLOXACIN] |  | 0.25 µg/mL (≈ 0.754 µM) |  |  | 0.25 µg/mL (≈ 0.754 µM) |  |  |  |  | 4.14 µg/mL (≈ 12.5 µM) |  |  | 4.14 µg/mL (≈ 12.5 µM) | 0.25 µg/mL (≈ 0.754 µM)
CCCCCCCCCC(=O)N[C@@H](Cc1c[nH]c2ccccc12)C(=O)N[C@@H](CC(N)=O)C(=O)N[C@@H](CC(=O)O)C(=O)N[C@@H]1C(=O)NCC(=O)N[C@@H](CCCN)C(=O)N[C@@H](CC(=O)O)C(=O)N[C@H](C)C(=O)N[C@@H](CC(=O)O)C(=O)NCC(=O)N[C@H](CO)C(=O)N[C@@H]([C@@H](C)CC(=O)O)C(=O)N[C@@H](CC(=O)c2ccccc2N)C(=O)O[C@@H]1C |  |  | Active |  |  |  |  | Active |  |  |  |  |  | 
